Measured values: article PMC7004521 (Cancer Science, 2019)

Test: Adverse events suspected to be study drug related, phase 1 study
Format: in vivo, human
Summary of the method: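 Adult patients with advanced solid tumours and confirmed MET dysregulation took oral capsules twice daily from 100 up to 600 mg in escalation, or 400 mg bid tablets, in 28-day cycles. Expansion was 600 mg bid capsules, with a switch to 400 mg bid tablets allowed. Patients were included if they had ≥1 dose and ≥1 valid post-baseline safety assessment. Events were graded by CTCAE v4.0.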

[1] = drug-related, all escalation N=38
[2] = drug-related, all expansions RP2D N=38
[3] = drug-related, escalation 400 mg bid tablet n=5

**Q.** For CNC(=O)c1ccc(-c2cnc3ncc(Cc4ccc5ncccc5c4)n3n2)cc1F [capmatinib], which tolerability (across all explored doses) is on record?
**A.** well tolerated

**Q.** And the “ALT increased, all grades” value [1]?
**A.** 3 (8) n (%)

**Q.** What about the “ALT increased, grade 3/4” value [1] of the same compound?
**A.** 2 (5) n (%)

**Q.** What about the “AST increased, all grades” value [1] of the same compound?
**A.** 5 (13) n (%)

**Q.** And the “AST increased, grade 3/4” value [1]?
**A.** 1 (3) n (%)

**Q.** What about the “Amylase increased, all grades” value [1] of the same compound?
**A.** 2 (5) n (%)

**Q.** What about the “Amylase increased, grade 3/4” value [1] of the same compound?
**A.** 1 (3) n (%)

**Q.** What about the “Asthenia, all grades” value [1] of the same compound?
**A.** 6 (16) n (%)

**Q.** And the “Asthenia, grade 3/4” value [1]?
**A.** 0 n (%)

**Q.** What about the “Blood bilirubin increased, all grades” value [1] of the same compound?
**A.** 4 (11) n (%)

**Q.** What about the “Blood bilirubin increased, grade 3/4” value [1] of the same compound?
**A.** 1 (3) n (%)

**Q.** What about the “Blood creatinine increased, all grades” value [1] of the same compound?
**A.** 2 (5) n (%)

**Q.** What about the “Blood creatinine increased, grade 3/4” value [1] of the same compound?
**A.** 0 n (%)

**Q.** And the “Constipation, all grades” value [1]?
**A.** 3 (8) n (%)

**Q.** What about the “Constipation, grade 3/4” value [1] of the same compound?
**A.** 0 n (%)

**Q.** And the “Decreased appetite, all grades” value [1]?
**A.** 11 (29) n (%)

**Q.** What about the “Diarrhea, all grades” value [1] of the same compound?
**A.** 5 (13) n (%)

**Q.** What about the “Diarrhea, grade 3/4” value [1] of the same compound?
**A.** 0 n (%)

**Q.** What about the “Dizziness, all grades” value [1] of the same compound?
**A.** 1 (3) n (%)

**Q.** What about the “Dizziness, grade 3/4” value [1] of the same compound?
**A.** 0 n (%)

**Q.** What about the “Dyspepsia, all grades” value [1] of the same compound?
**A.** 1 (3) n (%)

**Q.** And the “Dyspepsia, grade 3/4” value [1]?
**A.** 0 n (%)

**Q.** And the “Fatigue, all grades” value [1]?
**A.** 10 (26) n (%)

**Q.** What about the “Fatigue, grade 3/4” value [1] of the same compound?
**A.** 3 (8) n (%)

**Q.** And the “Headache, all grades” value [1]?
**A.** 2 (5) n (%)

**Q.** And the “Headache, grade 3/4” value [1]?
**A.** 0 n (%)

**Q.** And the “Hypoalbuminemia, all grades” value [1]?
**A.** 6 (16) n (%)

**Q.** What about the “Hypoalbuminemia, grade 3/4” value [1] of the same compound?
**A.** 1 (3) n (%)

**Q.** And the “Hypophagia, all grades” value [1]?
**A.** 2 (5) n (%)

**Q.** What about the “Hypophagia, grade 3/4” value [1] of the same compound?
**A.** 2 (5) n (%)

**Q.** And the “Lipase increased, all grades” value [1]?
**A.** 1 (3) n (%)

**Q.** And the “Lipase increased, grade 3/4” value [1]?
**A.** 1 (3) n (%)

**Q.** And the “Maculo‐papular rash, all grades” value [1]?
**A.** 1 (3) n (%)

**Q.** And the “Maculo‐papular rash, grade 3/4” value [1]?
**A.** 0 n (%)

**Q.** And the “Myalgia, all grades” value [1]?
**A.** 2 (5) n (%)

**Q.** And the “Myalgia, grade 3/4” value [1]?
**A.** 0 n (%)

**Q.** And the “Nausea, all grades” value [1]?
**A.** 12 (32) n (%)

**Q.** What about the “Nausea, grade 3/4” value [1] of the same compound?
**A.** 0 n (%)

**Q.** What about the “Odynophagia, all grades” value [1] of the same compound?
**A.** 2 (5) n (%)

**Q.** What about the “Odynophagia, grade 3/4” value [1] of the same compound?
**A.** 0 n (%)

**Q.** And the “Peripheral edema, all grades” value [1]?
**A.** 8 (21) n (%)

**Q.** And the “Peripheral edema, grade 3/4” value [1]?
**A.** 1 (3) n (%)

**Q.** And the “Pyrexia, all grades” value [1]?
**A.** 2 (5) n (%)

**Q.** And the “Pyrexia, grade 3/4” value [1]?
**A.** 0 n (%)

**Q.** And the “Stomatitis, all grades” value [1]?
**A.** 2 (5) n (%)

**Q.** And the “Stomatitis, grade 3/4” value [1]?
**A.** 0 n (%)

**Q.** What about the “Thrombocytopenia, all grades” value [1] of the same compound?
**A.** 1 (3) n (%)

**Q.** What about the “Thrombocytopenia, grade 3/4” value [1] of the same compound?
**A.** 0 n (%)

**Q.** What about the “Total protein decreased, all grades” value [1] of the same compound?
**A.** 2 (5) n (%)

**Q.** And the “Total protein decreased, grade 3/4” value [1]?
**A.** 0 n (%)

**Q.** What about the “Upper abdominal pain, all grades” value [1] of the same compound?
**A.** 2 (5) n (%)

**Q.** And the “Upper abdominal pain, grade 3/4” value [1]?
**A.** 0 n (%)

**Q.** What about the “Vomiting, all grades” value [1] of the same compound?
**A.** 11 (29) n (%)

**Q.** And the “Vomiting, grade 3/4” value [1]?
**A.** 0 n (%)

**Q.** What about the “ALT increased, all grades” value [2] of the same compound?
**A.** 2 (5) n (%)

**Q.** What about the “ALT increased, grade 3/4” value [2] of the same compound?
**A.** 2 (5) n (%)

**Q.** And the “AST increased, all grades” value [2]?
**A.** 4 (11) n (%)

**Q.** What about the “Amylase increased, all grades” value [2] of the same compound?
**A.** 0 n (%)

**Q.** What about the “Amylase increased, grade 3/4” value [2] of the same compound?
**A.** 0 n (%)

**Q.** What about the “Asthenia, all grades” value [2] of the same compound?
**A.** 2 (5) n (%)

**Q.** And the “Asthenia, grade 3/4” value [2]?
**A.** 0 n (%)

**Q.** What about the “Blood bilirubin increased, all grades” value [2] of the same compound?
**A.** 0 n (%)

**Q.** What about the “Blood bilirubin increased, grade 3/4” value [2] of the same compound?
**A.** 0 n (%)

**Q.** What about the “Blood creatinine increased, all grades” value [2] of the same compound?
**A.** 2 (5) n (%)

**Q.** And the “Blood creatinine increased, grade 3/4” value [2]?
**A.** 1 (3) n (%)

**Q.** What about the “Constipation, all grades” value [2] of the same compound?
**A.** 1 (3) n (%)

**Q.** And the “Constipation, grade 3/4” value [2]?
**A.** 0 n (%)

**Q.** What about the “Decreased appetite, all grades” value [2] of the same compound?
**A.** 4 (11) n (%)

**Q.** And the “Decreased appetite, grade 3/4” value [2]?
**A.** 0 n (%)

**Q.** What about the “Diarrhea, all grades” value [2] of the same compound?
**A.** 7 (18) n (%)

**Q.** What about the “Diarrhea, grade 3/4” value [2] of the same compound?
**A.** 0 n (%)

**Q.** And the “Dizziness, all grades” value [2]?
**A.** 2 (5) n (%)

**Q.** And the “Dizziness, grade 3/4” value [2]?
**A.** 0 n (%)

**Q.** What about the “Dyspepsia, all grades” value [2] of the same compound?
**A.** 2 (5) n (%)

**Q.** And the “Dyspepsia, grade 3/4” value [2]?
**A.** 0 n (%)

**Q.** What about the “Fatigue, all grades” value [2] of the same compound?
**A.** 9 (24) n (%)

**Q.** What about the “Fatigue, grade 3/4” value [2] of the same compound?
**A.** 1 (3) n (%)

**Q.** What about the “Headache, all grades” value [2] of the same compound?
**A.** 1 (3) n (%)

**Q.** And the “Headache, grade 3/4” value [2]?
**A.** 0 n (%)

**Q.** And the “Hypoalbuminemia, all grades” value [2]?
**A.** 1 (3) n (%)

**Q.** What about the “Hypoalbuminemia, grade 3/4” value [2] of the same compound?
**A.** 0 n (%)

**Q.** What about the “Lipase increased, all grades” value [2] of the same compound?
**A.** 3 (8) n (%)

**Q.** What about the “Lipase increased, grade 3/4” value [2] of the same compound?
**A.** 2 (5) n (%)

**Q.** What about the “Localized edema, all grades” value [2] of the same compound?
**A.** 2 (5) n (%)

**Q.** What about the “Localized edema, grade 3/4” value [2] of the same compound?
**A.** 0 n (%)

**Q.** And the “Maculo‐papular rash, all grades” value [2]?
**A.** 2 (5) n (%)

**Q.** And the “Maculo‐papular rash, grade 3/4” value [2]?
**A.** 0 n (%)

**Q.** What about the “Myalgia, all grades” value [2] of the same compound?
**A.** 2 (5) n (%)

**Q.** And the “Myalgia, grade 3/4” value [2]?
**A.** 0 n (%)

**Q.** What about the “Nausea, all grades” value [2] of the same compound?
**A.** 11 (29) n (%)

**Q.** What about the “Nausea, grade 3/4” value [2] of the same compound?
**A.** 1 (3) n (%)

**Q.** What about the “Odynophagia, all grades” value [2] of the same compound?
**A.** 0 n (%)

**Q.** And the “Odynophagia, grade 3/4” value [2]?
**A.** 0 n (%)

**Q.** And the “Peripheral edema, all grades” value [2]?
**A.** 10 (26) n (%)

**Q.** And the “Peripheral edema, grade 3/4” value [2]?
**A.** 0 n (%)

**Q.** And the “Pyrexia, all grades” value [2]?
**A.** 0 n (%)

**Q.** What about the “Pyrexia, grade 3/4” value [2] of the same compound?
**A.** 0 n (%)

**Q.** And the “Stomatitis, all grades” value [2]?
**A.** 1 (3) n (%)

**Q.** What about the “Stomatitis, grade 3/4” value [2] of the same compound?
**A.** 0 n (%)

**Q.** What about the “Thrombocytopenia, all grades” value [2] of the same compound?
**A.** 2 (5) n (%)

**Q.** What about the “Thrombocytopenia, grade 3/4” value [2] of the same compound?
**A.** 1 (3) n (%)

**Q.** What about the “Total protein decreased, all grades” value [2] of the same compound?
**A.** 0 n (%)

**Q.** And the “Total protein decreased, grade 3/4” value [2]?
**A.** 0 n (%)

**Q.** And the “Upper abdominal pain, all grades” value [2]?
**A.** 0 n (%)

**Q.** And the “Upper abdominal pain, grade 3/4” value [2]?
**A.** 0 n (%)

**Q.** And the “Vomiting, all grades” value [2]?
**A.** 7 (18) n (%)

**Q.** And the “Vomiting, grade 3/4” value [2]?
**A.** 1 (3) n (%)

**Q.** And the “ALT increased, all grades” value [3]?
**A.** 1 (20) n (%)

**Q.** And the “ALT increased, grade 3/4” value [3]?
**A.** 0 n (%)

**Q.** What about the “AST increased, all grades” value [3] of the same compound?
**A.** 1 (20) n (%)

**Q.** And the “Amylase increased, all grades” value [3]?
**A.** 0 n (%)

**Q.** What about the “Amylase increased, grade 3/4” value [3] of the same compound?
**A.** 0 n (%)

**Q.** And the “Asthenia, all grades” value [3]?
**A.** 1 (20) n (%)

**Q.** And the “Asthenia, grade 3/4” value [3]?
**A.** 0 n (%)

**Q.** And the “Blood bilirubin increased, all grades” value [3]?
**A.** 0 n (%)

**Q.** And the “Blood bilirubin increased, grade 3/4” value [3]?
**A.** 0 n (%)

**Q.** And the “Blood creatinine increased, all grades” value [3]?
**A.** 0 n (%)

**Q.** And the “Blood creatinine increased, grade 3/4” value [3]?
**A.** 0 n (%)

**Q.** And the “Constipation, all grades” value [3]?
**A.** 1 (20) n (%)

**Q.** And the “Constipation, grade 3/4” value [3]?
**A.** 0 n (%)
